From PubChem
T cruzi growth – T. cruzi intracellular proliferation inhibitors, primary screen, cell-based, beta-gal Tulahuen parasites, NIH3T3 host, luminescence | 77,000 compounds, 5.9% hits | AID 624255, 2012 | T. cruzi beta-gal in NIH3T3, GalScreen luminescence, 90 h | inhibition, % at 8.34 µM;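 active = mean inhibition above about 93%, with at least 55% of replicates each passing it, limit read from the data, passing the limit was not always enough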
IDH1 R132H inh – inhibitors of IDH1 R132H reductase, primary screen, biochemical, plate reader, single point | Isocitrate dehydrogenase [NADP] cytoplasmic (Homo sapiens), O75874 | diaphorase/resazurin fluorescence, 60 min | inhibition, % at 10 µM | 70,000 compounds, 0.18% hits; in the data active = inhibition above about 34%
Target sequence (O75874 whole entry R132H): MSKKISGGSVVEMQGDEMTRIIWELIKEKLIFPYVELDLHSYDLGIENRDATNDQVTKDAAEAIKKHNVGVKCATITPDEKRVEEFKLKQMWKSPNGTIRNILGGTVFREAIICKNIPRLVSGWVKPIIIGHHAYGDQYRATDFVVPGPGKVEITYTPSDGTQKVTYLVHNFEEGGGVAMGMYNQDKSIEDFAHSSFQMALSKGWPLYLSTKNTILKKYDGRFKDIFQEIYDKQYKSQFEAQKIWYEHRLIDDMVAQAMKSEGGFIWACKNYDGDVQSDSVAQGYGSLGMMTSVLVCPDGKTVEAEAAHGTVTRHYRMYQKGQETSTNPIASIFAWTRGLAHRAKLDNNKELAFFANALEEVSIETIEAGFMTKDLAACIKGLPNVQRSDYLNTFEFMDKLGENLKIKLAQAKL
GASC1 inh – inhibitors of GASC-1 (KDM4C) histone demethylase, primary screen, biochemical, single concentration HTS. Lysine-specific demethylase 4C (Homo sapiens), Q9H3R0. GST-KDM4C 2-372, H3K9me3 peptide, LANCE TR-FRET. inhibition, % at 12.5 µM. 96,000 compounds, 0.15% hits. AID 720574, 2013;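 active = mean replicate inhibition above about 25%, with at least 55% of replicates also reaching it, limit read from the data, passing the limit was not always enough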
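Material: GST-tagged GASC-1 (JMJD2C) catalytic fragment, aa 2-372 / Quantity: enzyme final amount 10 nM / Medium: HEPES buffer, pH 7.5, plus ascorbate / Doses: one test concentration per compound / Incubation: 30 min reaction, 60 min detection, RT / Measured by: LANCE TR-FRET / Read-out: inhibition from TR-FRET ratio decrease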
Pf Dd2 growth – P. falciparum Dd2 growth inhibitors, primary screen, SYBR Green fluorescence, single dose replicates; 72 h; hits give low values; activity change, % at 10 µM; 94,000 compounds, 2.3% hits; AID 1159554, 2015; in the data active = activity change below about -80%
Of the large screens only hits and unclear results are named; the others gave an inactive call; ! = not active in a repeat. Shown are actives, neighbours in structure and some others; about 5.8% of the full set was active somewhere.

COc1cccc(-c2ccc3c(c2)O[C@H](CN(C)C(=O)C2CCC2)[C@H](C)CN([C@H](C)CO)S3(=O)=O)c1	none
COc1ccc(S(=O)(=O)Nc2ccc3c(c2)CC(=O)N([C@H](C)CO)C[C@H](C)[C@H](CN(C)S(=O)(=O)c2ccc(C)cc2)O3)cc1	Pf Dd2 growth -86
C[C@@H]1CCCCO[C@H](CN(C)Cc2ccc(Cl)c(Cl)c2)[C@@H](C)CN([C@@H](C)CO)C(=O)c2cc(NC(=O)Cc3ccccc3)ccc2O1	Pf Dd2 growth -86
C[C@H]1CN([C@@H](C)CO)C(=O)c2cccc(NC(=O)c3nc4ccccc4s3)c2O[C@@H]1CN(C)S(=O)(=O)c1ccccc1	Pf Dd2 growth -81.3 (no result: IDH1 R132H inh)
COCC(=O)N1CC2(C1)CN(Cc1cccc(Cl)c1)[C@@H](CO)c1[nH]c3cc(OC)ccc3c12	Pf Dd2 growth -92 (no result: T cruzi growth, IDH1 R132H inh)
COc1ccc(S(=O)(=O)N(C)C[C@H]2OCCCC[C@H](C)Oc3ccc(NC(=O)Nc4cccc5ccccc45)cc3C(=O)N([C@@H](C)CO)C[C@H]2C)cc1	Pf Dd2 growth -83.5
C[C@H]1CN([C@@H](C)CO)C(=O)c2cccc(NC(=O)Nc3cccc4ccccc34)c2O[C@H]1CN(C)C(=O)NC1CCCCC1	Pf Dd2 growth -84.6
Cc1cc(C)nc(SCc2noc(-c3ccc(Cl)cc3)n2)n1	none (no result: T cruzi growth, GASC1 inh, Pf Dd2 growth)
COc1cccc(NC(=O)C[C@H]2CC[C@H]3[C@@H](COc4ccc(NC(=O)c5ccccc5F)cc4C(=O)N3C)O2)c1	none (no result: T cruzi growth, IDH1 R132H inh)
Cc1ccc(S(=O)(=O)N(C)C[C@@H]2OCCCC[C@H](C)Oc3ccc(NC(=O)C4CCCCC4)cc3C(=O)N([C@@H](C)CO)C[C@@H]2C)cc1	none
COc1ccccc1CNC(=O)C[C@@H]1C=C[C@@H](NC(=O)CN(C)C)[C@@H](CO)O1	none
COc1ccc(S(=O)(=O)Nc2ccc3c(c2)C(=O)N([C@@H](C)CO)C[C@@H](C)[C@H](CN(C)Cc2ccncc2)OCCCC[C@@H](C)O3)cc1	none (no result: IDH1 R132H inh)
O=C(Nc1ccc2c(c1)[C@@H]1C[C@H](CC(=O)N3CCc4ccccc4C3)O[C@H](CO)[C@@H]1O2)Nc1ccccc1F	none (no result: T cruzi growth)
Cc1ccc(NC(=O)CSc2nnc(-c3ccco3)n2-c2ccccc2)cc1Cl	none (no result: T cruzi growth, GASC1 inh, Pf Dd2 growth)
C[C@@H]1CN([C@H](C)CO)C(=O)c2cccc(NC(=O)CCCCCC(=O)Nc3ccccc3N)c2O[C@H]1CN(C)Cc1ccc2c(c1)OCO2	Pf Dd2 growth -90 (no result: T cruzi growth)
CNC[C@H]1OCCCC[C@H](C)Oc2ccc(NC(=O)Nc3ccc(F)cc3)cc2C(=O)N([C@@H](C)CO)C[C@@H]1C	none (no result: IDH1 R132H inh)
Cc1ccc(S(=O)(=O)Nc2cccc3c2O[C@@H](CN(C)C(=O)Nc2cccc4ccccc24)[C@@H](C)CN([C@@H](C)CO)C3=O)cc1	none
C[C@@H]1CN([C@H](C)CO)C(=O)c2cc(NC(=O)Nc3ccc(C(F)(F)F)cc3)ccc2O[C@H]1CN(C)S(=O)(=O)c1cccs1	none (no result: IDH1 R132H inh)
COc1ccc(C#Cc2cnc3c(c2)C(=O)N([C@H](C)CO)C[C@H](C)[C@H](CN(C)S(C)(=O)=O)O3)cc1OC	none
COc1ccc(-c2ccc(C3[C@@H]4CN(S(=O)(=O)c5cccc(C)c5)C[C@H]3N4)cc2)cc1 (stereo partly specified)	Pf Dd2 growth -86! (no result: T cruzi growth, IDH1 R132H inh)
C[C@H]1CN([C@@H](C)CO)C(=O)Cc2cc(NC(=O)Nc3ccc(F)cc3)ccc2O[C@@H]1CN(C)CC1CCCCC1	none
C[C@@H]1CN([C@H](C)CO)C(=O)c2cccc(NS(=O)(=O)c3cccs3)c2O[C@H]1CN(C)C	none (no result: T cruzi growth)
O=C(Nc1ccccc1)Nc1ccc2c(c1)[C@@H]1C[C@@H](CC(=O)N3CCOCC3)O[C@H](CO)[C@@H]1O2	none
C[C@@H]1CN([C@H](C)CO)C(=O)c2cc(NC(=O)Cc3ccccc3)ccc2O[C@@H](C)CCCCO[C@@H]1CN(C)S(=O)(=O)c1ccccc1	Pf Dd2 growth -81.1 (no result: T cruzi growth)
C[C@@H]1CN([C@@H](C)CO)C(=O)c2cc(-c3ccc(C#N)cc3)cnc2O[C@@H]1CN(C)C(=O)Nc1ccc(C(F)(F)F)cc1	none (no result: T cruzi growth)
C[C@@H]1CN([C@@H](C)CO)C(=O)c2cc(-c3ccc(F)cc3)cnc2O[C@H]1CN(C)Cc1ccc(F)cc1	none
C[C@@H]1CN([C@@H](C)CO)C(=O)c2cc(NC(=O)Cc3ccccc3)ccc2O[C@@H](C)CCCCO[C@@H]1CN(C)S(=O)(=O)c1ccc(F)cc1	Pf Dd2 growth -86.7
CCCNC(=O)N1[C@H](C#N)[C@H](c2ccc(C#Cc3ccc(F)cc3)cc2)[C@H]1CO	Pf Dd2 growth -86 (no result: IDH1 R132H inh)
COc1ccc(C#Cc2cnc3c(c2)C(=O)N([C@H](C)CO)C[C@H](C)[C@H](CN(C)S(=O)(=O)c2cccc(F)c2)O3)cc1OC	Pf Dd2 growth -87.4 (no result: IDH1 R132H inh)
COc1ccc(S(=O)(=O)N(C)C[C@@H]2OCCCC[C@@H](C)Oc3ccc(NC(=O)Nc4ccc5c(c4)OCO5)cc3C(=O)N([C@@H](C)CO)C[C@@H]2C)cc1	Pf Dd2 growth -88.2 (no result: IDH1 R132H inh)
CCCN(C)C[C@@H]1OCCCC[C@H](C)Oc2ccc(NC(=O)Nc3cccc4ccccc34)cc2C(=O)N([C@H](C)CO)C[C@@H]1C	Pf Dd2 growth -88 (no result: T cruzi growth)
C[C@H]1CCCCO[C@H](CN(C)C(=O)Nc2ccc(C(F)(F)F)cc2)[C@@H](C)CN([C@@H](C)CO)C(=O)c2cc(NC(=O)c3ccccc3)ccc2O1	Pf Dd2 growth -87 (no result: IDH1 R132H inh)
CCc1cccc(C)c1NC(=O)CN(C)S(=O)(=O)c1ccc(Br)cc1	none (no result: T cruzi growth, GASC1 inh, Pf Dd2 growth)
Cc1ccc(S(=O)(=O)N(C)C[C@@H]2OCCCC[C@H](C)Oc3ccc(NC(=O)C4CCCCC4)cc3C(=O)N([C@@H](C)CO)C[C@H]2C)cc1	Pf Dd2 growth -84.6 (no result: IDH1 R132H inh)
C[C@H](CO)N1C[C@H](C)[C@H](CN(C)C(=O)Cc2ccncc2)Oc2cc(C3=CCCCC3)ccc2S1(=O)=O	IDH1 R132H inh inconclusive
C[C@@H]1CCCCO[C@@H](CN(C)Cc2ccc(C(=O)Nc3ccccc3N)cc2)[C@@H](C)CN([C@H](C)CO)C(=O)c2cc(NS(=O)(=O)c3cccs3)ccc2O1	Pf Dd2 growth inconclusive (no result: T cruzi growth, IDH1 R132H inh)
CN(C)C(=O)C[C@@H]1C[C@@H]2c3cc(NC(=O)Nc4ccccc4F)ccc3O[C@@H]2[C@@H](CO)O1	IDH1 R132H inh 39, GASC1 inh 36
COc1ccc(S(=O)(=O)Nc2ccc3c(c2)C(=O)N([C@@H](C)CO)C[C@H](C)[C@H](CN(C)C(=O)NC2CCCCC2)OCCCC[C@@H](C)O3)cc1	Pf Dd2 growth -88 (no result: IDH1 R132H inh)
C[C@@H]1CCCCO[C@@H](CN(C)CC2CCCCC2)[C@@H](C)CN([C@@H](C)CO)C(=O)c2cc(NC(=O)Cc3ccccc3)ccc2O1	none (no result: IDH1 R132H inh)
COc1ccc(CN(C)C[C@@H]2OCCCC[C@@H](C)Oc3ccc(NC(=O)Nc4ccc(OC)cc4)cc3C(=O)N([C@H](C)CO)C[C@@H]2C)cc1	none (no result: GASC1 inh)
COc1ccc2c3c([nH]c2c1)[C@H](CO)N(CC1CC1)CC31CN(C(=O)c2ccccc2)C1	Pf Dd2 growth -83 (no result: T cruzi growth, IDH1 R132H inh)
COc1ccc2c3c([nH]c2c1)[C@H](CO)N(CC1CC1)CC31CN(C(=O)c2ccc(F)cc2)C1	none (no result: T cruzi growth, IDH1 R132H inh)
C[C@@H]1CCCCO[C@H](CN(C)C(=O)Nc2cccc3ccccc23)[C@@H](C)CN([C@@H](C)CO)C(=O)c2cc(NC(=O)C3CCCCC3)ccc2O1	Pf Dd2 growth -85 (no result: IDH1 R132H inh)
C[C@@H]1CCCCO[C@@H](CN(C)S(=O)(=O)c2ccccc2)[C@@H](C)CN([C@H](C)CO)C(=O)c2cc(NC(=O)Cc3ccccc3)ccc2O1	none (no result: T cruzi growth, IDH1 R132H inh)
